Measured values published in PubChem BioAssay AID1515 (The Scripps Research Institute Molecular Screening Center, 2009).
Among all 220,000 compounds or so, about 440 (0.2%) were called active. Shown is part of a subset that was picked to be rich in actives. A number with no mark means an inactive call.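 Rule for the calls: active = inhibition above the campaign mean of all tested compounds plus 3 SD (cut at about 14% in these data); inactive = the rest.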

Biological target: Serine hydrolase RBBP9 (Homo sapiens) (UniProt O75884)
Sequence (O75884 whole entry, looked up): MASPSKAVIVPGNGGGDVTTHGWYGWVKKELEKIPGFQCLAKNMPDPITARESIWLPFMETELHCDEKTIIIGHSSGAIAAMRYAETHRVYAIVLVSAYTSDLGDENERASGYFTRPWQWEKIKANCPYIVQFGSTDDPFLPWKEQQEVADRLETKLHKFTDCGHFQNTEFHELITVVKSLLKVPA
Test: blockers of RBBP9 serine hydrolase labeling – biochemical, fluorescence polarization, FP-Rh probe, HTS, primary screen (AID 1515);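 note: plate controls were DMSO wells with RBBP9 for no effect and wells lacking RBBP9 protein for full effect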
Details: recombinant RBBP9, FP-Rh probe fluorescence polarization; at 7.94 µM; active compounds read high
Method in brief: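 Assay system: recombinant human RBBP9; Reagent: Serine-hydrolase probe FP-Rh, 375 nM pre-mixing; Doses: 7.94 µM single dose, 0.794% DMSO; Incubation: 30 min then 45 min, 25 °C; Detection: fluorescence polarization (mP), excitation 525 nm, emission 598 nm; Evaluation: percent inhibition from mP, scaled between DMSO and no-protein wells.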

SMILES	inhibition
O=C(CNc1ccc(F)cc1F)NC(=O)NCc1ccco1	5.92%
CC(C)c1ccc(Nc2nnc(SCC(=O)c3nnc(-c4ccccc4)o3)s2)cc1	-10.9%
COc1cccc(-c2nn(-c3ccccc3)cc2/C=C(\C#N)C(=O)NCCCn2ccnc2)c1	-15%
CC1CCN(C2=NC(=O)/C(=C/c3cn[nH]c3-c3ccccc3)S2)CC1	-1.8%
COC(=O)c1ccccc1NC(=O)Cc1ccccc1OC	6.78%
O=c1[nH][nH]c(=O)c2cc(N3CCCC3)ccc12	0.44%
COc1ccc(C2CC(c3ccccc3)=NN2C(=O)CSc2nccc(=O)[nH]2)cc1 (stereo not drawn)	-13.6%
COc1cc(C2C(C(=O)OCCC#N)=C(C)NC3=C2S(=O)(=O)c2ccccc23)cc(OC)c1OC (stereo not drawn)	21.6% (active)
Cc1cc([N+](=O)[O-])nn1Cc1ccc(F)cc1	16.8% (active)
COc1ccc([C@H]2[C@H](C(C)=O)N3N=Cc4ccccc4C3C23C(=O)OC(C)(C)OC3=O)cc1 (stereo partly drawn)	0.49%
COc1ccc(N2C(=O)C3CCCN3C2c2cc(OC)c(OC)cc2OC)cc1 (stereo not drawn)	14.8% (active)
COc1cccc(NC(=O)c2ccc3c(SCC(=O)O)c4c(nc3c2)CCCC4)c1	14.3% (active)
Cc1ccc(NC(=O)CN2CCC(C(N)=O)CC2)cc1[N+](=O)[O-]	28.6% (active)
CC(=O)Nc1nc(C)c(-c2csc(Nc3ccc(S(N)(=O)=O)cc3)n2)s1	-4.68%
Oc1cccc2ccc(/C=C/c3ccc(Br)s3)nc12	-6.67%
CC1=C(C(=O)Nc2cc(C)ccn2)C(c2cnn(C)c2)C2=C(CC(c3ccccc3)CC2=O)N1 (stereo not drawn)	-4.73%
CCCc1nc(SCC(=O)Nc2ccc(S(=O)(=O)N(C)C)cc2)c2ccccc2n1	-8.27%
O=C(NNC1CC(=O)N(c2cccc(Cl)c2)C1=O)c1cccnc1 (stereo not drawn)	-9.81%
CC(C)OCCCNC(=O)CNC(=O)c1cccs1	14.6% (active)
CSc1ccccc1NC(=O)CN(C)CC(=O)Nc1ccc(Cl)cc1[N+](=O)[O-]	6.47%
CCOC(=O)N1CCN(C(=S)Nc2ccc(C)cc2C)CC1	-5.94%
C=CS(=O)c1sc(Cl)c(N2CCOCC2)c1[N+](=O)[O-] (stereo not drawn)	17.3% (active)
O=C(NCc1cccs1)C(=O)NCC1OCCCN1S(=O)(=O)c1ccc(F)cc1 (stereo not drawn)	-5.51%
CC1=NOC(=O)/C1=C\c1ccccc1	15.4% (active)
CSc1sc(C(=O)NNC(=O)c2ccc(Cl)cc2)c2c1C=CCC2	-0.01%
CCCC(=O)Nc1ccc2c(c1)nc(CCNC(=O)c1ccco1)n2C	-8.19%

SMILES	inhibition
CC(OC(=O)c1ccc(NS(=O)(=O)c2ccc3[nH]c(=O)[nH]c3c2)cc1)C(=O)Nc1cccc(Cl)c1Cl (stereo not drawn)	-24.3%
CCCC(NC(=O)c1ccco1)c1nc2ccccc2[nH]1 (stereo not drawn)	0.23%
Cc1ccc(-c2nc(C#N)c(NCCCn3ccnc3)o2)cc1	-5.98%
C/C(=N/Nc1nc(-c2ccccc2)c(CC(=O)O)s1)c1ccccc1	17% (active)
O=C(N/N=C/c1c(Cl)[nH]c2ccccc12)c1sc2ccccc2c1Cl	-18.2%
O=S(=O)(NC1CC1)c1ccc2c3c(cccc13)CC2	-3.01%
CCC(C)c1ccc(NC(=S)NCc2ccccn2)cc1 (stereo not drawn)	-8.32%
CSCCC(NC(=O)c1ccco1)C(=O)OCC(=O)Nc1ncc(Cl)c(C)c1Cl (stereo not drawn)	-5.55%
Cc1cc(C#N)c(SCC(N)=O)nc1-c1ccc(F)cc1	-8.75%
Cc1nnc(SC(C(=O)Nc2cc(Cl)cc(Cl)c2)c2ccccc2)[nH]c1=O (stereo not drawn)	-10.7%
O=c1[nH]c2cccnc2n1-c1ccc([N+](=O)[O-])cc1	4.37%
COc1ccc(CCNC(=O)C(=O)Nc2ccc3nc4n(c(=O)c3c2)CCCCC4)cc1OC	6.2%
COC(=O)C1=C(C)N(C)C(=O)NC1c1ccc([N+](=O)[O-])o1 (stereo not drawn)	4.8%
O=C(C1CCCO1)N1CCN(C(=S)Nc2cccc(Cl)c2)CC1 (stereo not drawn)	-9.39%
O=C(CN1CCN(c2ccc(Cl)cc2)CC1)NCc1cccs1	-5.55%
CSc1ccc(S(=O)(=O)NC2CCCCC2)cc1	0.08%
CCC(=O)Nc1c(C)n[nH]c1C	-4.5%
O=C(Cc1cccs1)N/N=C/c1ccc(OCc2ccccc2)cc1	-9.96%
Cc1ccc(CS(=O)(=O)CCC(=O)NC2CC2)cc1	-3.2%
Cc1cc(C)c[n+](-c2nc3ccccc3nc2[N-]S(=O)(=O)c2cccs2)c1	-7.26%
O=C(CSCc1ccccc1)N1CCc2ccccc21	-3.54%
CC(C)OCC(O)CN1CCN(C(c2ccccc2)c2ccccc2)CC1 (stereo not drawn)	2.7%
Cc1occc1C(=O)N1CCCc2ccccc21	7.03%
CC(NCc1nc2ccccc2n1C)C12CC3CC(CC(C3)C1)C2 (stereo not drawn)	1.94%
CN(/C(=N/S(=O)(=O)c1cccs1)c1ccccc1)c1ccc(O)cc1	-5.39%
COCCNC(=O)Nc1ccc2nc(-c3ccco3)c(-c3ccco3)nc2c1	17.9% (active)

SMILES	inhibition
Cc1cc(/C=C(/C#N)C(=O)Nc2ccc(Cl)cc2)c(C)n1-c1cccnc1	-4.94%
CC1=CC(C)(C)N(C(=O)CSc2nnc(-c3ccccc3)o2)c2ccc(C)cc21	-8.58%
CC(C)Oc1ccc(CCC(=O)NNC(=S)NCc2ccccc2)cc1	-2.85%
CC(=O)NC1C(Oc2ccc(C=O)cc2)OC(COC(C)=O)C(OC(C)=O)C1OC(C)=O (stereo not drawn)	-10.2%
CC(C)(C)Nc1c(N)c(=O)oc2ccccc12	-7.21%
COc1ccc(NS(=O)(=O)c2cc(NC(=O)CC(=O)c3ccc([N+](=O)[O-])cc3)ccc2C)cc1	28.9% (active)
COc1ccc(S(=O)(=O)Nc2ccc(O)c(Sc3nc4ccccc4s3)c2)cc1	-4.18%
N#Cc1cc([N+](=O)[O-])ccc1Oc1cccc(/C=N/NC(=O)c2ccc(Cl)cc2)c1	1.74%
COc1cc(/C=C2/C(=O)ON=C2C)ccc1OCc1cccc(F)c1	-10.5%
Cc1c(NC(=O)CCC2CCCCC2)cc(C(=O)N2CCOCC2)cc1[N+](=O)[O-]	7.08%
O=C(O)CCS(=O)(=O)c1ccc(-c2ccccc2)cc1	-1.5%
CCN(CC)Cc1nc2sc(C)c(C)c2c(=O)[nH]1	0.79%
CCOC(=O)NN1C(=O)c2ccccc2NC1c1ccccc1O (stereo not drawn)	0.52%
O=C(CSc1nnc(SCc2ccc(Cl)cc2)s1)N/N=C/c1ccccc1Cl	-7.13%
CCNC(=S)NNC(=O)C1CCN(Cc2ccccc2)CC1	-3.59%
Cc1ccc(-c2cc(C(F)(F)F)n3nc(C(=O)N4CCCC4)cc3n2)cc1	-1.99%
O=C(NCc1ccccc1Cl)NC(=O)c1csc([N+](=O)[O-])c1	2.74%
Cc1c(CCO)sc[n+]1CC(=O)OC12CC3CC(CC(C3)C1)C2	6.14%
CCOc1ccc(N2C(=O)CN(c3cccc4ccccc34)C2=S)cc1	-4%
CCn1c(CNC(=O)c2ccccc2)nnc1SCC(=O)N1CCN(c2ccccc2)CC1	-8.71%
Brc1ccc(-c2n(-c3ccccn3)c3ccccc3[n+]2-c2ccccn2)cc1	0.06%
COc1ccc(/C=C(\C#N)C(=O)ONC2=NCCCCC2)cc1	-9.38%
COc1ccc(N2C(=O)C3CCCN3C2c2cccs2)cc1 (stereo not drawn)	-3.07%
Brc1cc(/C=N/n2cnnc2)oc1Br	-14.7%
COc1ccc(N2C(=O)C3CCCN3C2c2cccc(OC)c2)cc1 (stereo not drawn)	-6.79%
COc1ccc(C(=O)NN2C(=O)C3C(c4ccccc4)C=CC(c4ccccc4)C3C2=O)cc1 (stereo not drawn)	-6.27%
